The text below walks through data of ChEMBL document CHEMBL1129493 (J Med Chem, 1996).

In brackets after ≈: the same amount, converted by molar mass.

Series [1] concerns A549. Nature of the series: Cytotoxic activity evaluated against A549 tumor cells. The following applies: Homo sapiens.
Series [2] relates to Candida albicans. Nature of the series: Minimum inhibitory concentration evaluated against Candida albicans. Format: functional.
Series [3] in a line: Cytotoxic activity was evaluated against Daoy tumor cells. Particulars: Homo sapiens. Format: functional, cell-based. In short, it runs like this:
(§1)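 Cytotoxicity was read by MTT dye reduction for suspension cultures or sulforhodamine B for monolayer cultures. For reversal of multidrug resistance, reserpine was added as reversing agent ([…] as printed).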

Series [4] concerns D54 cell line. The series is described as follows: Cytotoxic Activity was evaluated against D54 tumor cells. Format: functional, cell-based. Particulars: Homo sapiens. The method in brief:
as §1

The target of series [5] is T1, Dihydrofolate reductase (Candida albicans, UniProt P22906).
T1 sequence (P22906 whole entry): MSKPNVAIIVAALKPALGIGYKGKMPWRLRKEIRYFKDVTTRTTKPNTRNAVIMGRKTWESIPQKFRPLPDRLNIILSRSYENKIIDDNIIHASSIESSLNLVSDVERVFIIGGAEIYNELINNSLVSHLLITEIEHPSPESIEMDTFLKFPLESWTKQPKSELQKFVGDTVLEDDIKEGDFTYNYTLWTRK
Nature of the series: Inhibition of Dihydrofolate reductase enzyme from Candida albicans.

Series [6] concerns the target T2, Dihydrofolate reductase (Homo sapiens, UniProt P00374).
T2 sequence (P00374 whole entry): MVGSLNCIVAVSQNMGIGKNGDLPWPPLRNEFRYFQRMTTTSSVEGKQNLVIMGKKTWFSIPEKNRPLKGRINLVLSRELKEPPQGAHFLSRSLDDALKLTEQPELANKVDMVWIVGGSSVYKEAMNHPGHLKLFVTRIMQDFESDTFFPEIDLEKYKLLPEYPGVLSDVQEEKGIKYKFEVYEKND
The series is described as follows: Inhibition of human recombinant Dihydrofolate reductase enzyme.

In series [7] the test system is NCI-H460. The series is described as follows: Cytotoxic Activity was evaluated against H460 tumor cells. Format: functional, cell-based. The following applies: Homo sapiens. The method in brief: as §1
Series [8] concerns HCT-8. The series is described as follows: Cytotoxic Activity was evaluated against HCT-8 tumor cells. In kind it is functional, cell-based. The following applies: Homo sapiens. In short, it runs like this:
as §1

Series [9] is described as follows: Cytotoxic activity was evaluated against L tumor cells. Format: functional, cell-based. Particulars: Mus musculus. The method in brief:
as §1

Series [10] has as its system Mus musculus. The series is described as follows: Effect on life span of mice with intracranially implanted P388 Leukemic cells. In kind it is functional. The method in brief: (§2)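 CDF-1 female mice (18–20 g, 5 or 8/group); P388 leukemia, maintained by in vivo serial passage, implanted intracranially at 1 × 10^5 cells. Treatment started 24 h later; test agents suspended in 0.5% carboxymethyl cellulose plus 1% Tween 80, given sc or ip qd × 10. Read-out was percent increase in life span versus controls.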

The test system of series [11] is Mus musculus. Nature of the series: Effect on life span of mice with intraperitoneally implanted P388 Leukemic cells. In kind it is functional. In short, it runs like this: (§3)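 CDF-1 female mice (18–20 g, 5 or 8/group); P388 or P388/ADR cells implanted ip at 1 × 10^6 cells. Dosing began 24 h later; agents suspended in 0.5% carboxymethyl cellulose plus 1% Tween 80, given sc or ip qd × 10. Read-out was percent increase in life span.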

In series [12] the test system is Mus musculus. Nature of the series: Effect on life span of mice with intraperitoneally implanted P388/ADR Leukemic cells. In kind it is functional. The method in brief:
as §3

The species named for series [13] is Mus musculus. The series is described as follows: Effect on Pneumocystis carinii pneumonia in SCID mice in presence of leucovorin. In kind it is functional. The method in brief:
(§4)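 SCID mice (10-11/group) were dosed prophylactically once daily from day 1 postinfection, 42 doses. Test drug in D5W was given ip, then leucovorin 12 mg/kg sc 30 min later. Trimethoprim 50 mg/kg plus sulfamethoxazole 250 mg/kg was given orally, and controls received D5W ip and sc. Lung impression smears were taken 24 h after the last dose and stained by immunofluorescence. Infection was scored 0-4 semilogarithmically, reported as mean ± SEM and as infected/total mice.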

The species named for series [14] is Mus musculus. The series is described as follows: Number of mice infected to that of total number of mice ([…]/[…]). Format: functional, organism-based.
Series [15] has as its system P388. The series is described as follows: Cytotoxic activity was evaluated against P388D1 tumor cells. Particulars: Mus musculus. Format: functional, cell-based. The method in brief: as §1
The test system of series [16] is U373 MG. The series is described as follows: Cytotoxic activity was evaluated against U373MG tumor cells. In kind it is functional, cell-based, U-373MG ATCC. The following applies: Homo sapiens. In short, it runs like this: as §1
Series [17] relates to U-87 MG. Nature of the series: Cytotoxic activity was evaluated against U87MG tumor cells. In kind it is functional, cell-based, U-87MG ATCC. Particulars: Homo sapiens. The method in brief:
as §1

Series [18] relates to Vero. The series is described as follows: Cytotoxic Activity was evaluated against Vero tumor cells. Format: functional, cell-based. The following applies: Chlorocebus sabaeus. The method in brief:
as §1

The test system of series [19] is 143B. Nature of the series: Cytotoxic Activity was evaluated against 143B (TK-) tumor cells. In kind it is functional, cell-based. The following applies: Homo sapiens. In short, it runs like this: as §1
The nature of series [20]: Relative concentration of compound (70 mg/Kg) in brain compared to concentration in plasma (160 ug/mL) at the time of tissue collection from rabbit; relative concentration. In kind it is ADME, organism-based, Oryctolagus cuniculus. The following applies: read-out: Activity.
Series [21] is described as follows: Relative concentration of compound (70 mg/Kg) in lung compared to concentration in plasma (160 ug/mL) at the time of tissue collection from rabbit; relative concentration. Format: ADME, organism-based, Oryctolagus cuniculus. Particulars: read-out: Activity.
Series [22] can be described thus: Relative concentration of compound in brain compared to concentration in plasma (9.4 ug/mL) at the time of tissue collection from mice; relative concentration. Format: ADME, organism-based. Particulars: mouse, read-out: Other.
The test system of series [23] is HCT-8. Nature of the series: Activity was evaluated against HCT-8 tumor cells. Format: functional, cell-based. The following applies: Homo sapiens. In short, it runs like this: as §1
Series [24] relates to Candida albicans. The series is described as follows: Minimum inhibitory concentration was evaluated against Candida albicans. Format: functional.
Series [25] in a line: Relative concentration of compound in brain compared to concentration in plasma (0.4 ug/mL) at the time of tissue collection from mice; relative concentration. Format: ADME, organism-based. The following applies: mouse, read-out: Activity.
The test system of series [26] is Mus musculus. Nature of the series: Effect on life span of mice with intracranially implanted P388 Leukemic cells at 10 mg/kg by subcutaneous injection. In kind it is functional. In short, it runs like this:
as §2

For series [27], the system named is Mus musculus. The series is described as follows: Effect on life span of mice with intraperitoneally implanted P388 Leukemic cells at 10 mg/kg by subcutaneous injection. In kind it is functional. In short, it runs like this:
as §3

Series [28] has as its system Mus musculus. Nature of the series: Effect on life span of mice with intraperitoneally implanted P388/ADR Leukemic cells at 10 mg/kg by subcutaneous injection. Format: functional. The method in brief:
as §3

The species named for series [29] is Mus musculus. Nature of the series: Effect on Pneumocystis carinii pneumonia in SCID mice in the presence of leucovorin. Format: functional. In short, it runs like this: as §4
For series [30], the species on record is Mus musculus. The series is described as follows: Number of mice infected to that of total number of mice (2/11). In kind it is functional, organism-based.
The species entered for series [31] is Mus musculus. The series is described as follows: Effect on Candida albicans nephritis and Meningitis in Immunosuppressed Mice brain. Format: functional. The method in brief: (§5)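 Immunosuppressed CD-1 female mice (10/group) given cyclophosphamide ip, 160 and 40 mg/kg on days -4 and -1; C. albicans 5 × 10^4 cfu/mouse iv via lateral tail vein. Sc dosing of 20 or 50 mg/kg in sesame oil at 3, 7, 24, 30 h post-inoculation; sulfamethoxazole 200 mg/kg ip in D5W given 1 h before each dose. Kidney and brain cultured at 48 h; log cfu/g tissue.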

Series [32] is filed under the species Mus musculus. The series is described as follows: Effect on Candida albicans nephritis and Meningitis in Immunosuppressed Mice brain in the presence of SMX. Format: functional. In short, it runs like this:
(§6)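 Immunosuppressed CD-1 female mice (10/group; cyclophosphamide 160 and 40 mg/kg ip on days -4 and -1) inoculated iv via lateral tail vein with 5 × 10^4 cfu C. albicans. Compound sc in 0.1 mL sesame oil (20 or 50 mg/kg) at 3, 7, 24, 30 h; sulfamethoxazole 200 mg/kg ip in D5W 1 h before each dose. Kidney and brain cultured at 48 h; log cfu/g tissue, duplicate or single experiments.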

The species entered for series [33] is Mus musculus. The series is described as follows: Effect on Candida albicans nephritis and Meningitis in Immunosuppressed Mice kidney. In kind it is functional. The method in brief:
as §5

Series [34] is filed under the species Mus musculus. Nature of the series: Effect on Candida albicans nephritis and Meningitis in Immunosuppressed Mice kidney in the presence of SMX. In kind it is functional. In short, it runs like this:
as §6

As for `COc1ccc(OC)c(Cc2cnc3nc(N)nc(N)c3c2C)c1` [PIRITREXIM], the IC50 in series [1] came out at 24 nM; in series [3], 70 nM; in series [4] it was 230 nM; in series [7] it was 260 nM; in series [8], 68 nM; in [9] it was 76 nM. Also, the IC50 in [15] worked out at 21 nM; in series [16], 55 nM; in series [17], 48 nM; in series [18], 30 nM. The MIC in series [2] was more than 10 mg/L. Further, the values for the inhibition constant Ki in series [5] and in series [6] were 1.9 nM and 0.025 nM, respectively. In addition, the Increase in life-span in [10] is recorded as 0%; in series [11] it was 40%; in [12], -5%. The Infection score in series [13] stood at 3.27. Moreover, the “No. of mice infected /total” value in [14] is “Number of mice infected to that of total number of mice ([…]/[…])”.
Turning to `CN(Cc1cnc2nc(N)nc(N)c2n1)c1ccc(C(=O)N[C@@H](CCC(=O)O)C(=O)O)cc1` [METHOTREXATE], the IC50 in series [19] was determined as 8.8 nM; in [1], 31 nM; in [3] it was 9 nM; in [4] it was 16 nM; in series [7], 9.5 nM; in series [9], 8.3 nM. The IC50 in [15] came to 4.8 nM; in series [16] it was 12 nM; in series [17] it was 22 nM; in [18], 9.2 nM. The Kp in [20] worked out at 0.006; in series [21] it was 0.05.
On to `COc1cc(NCc2ccc3nc(N)nc(N)c3c2C)cc(OC)c1OC` [TRIMETREXATE], for which the IC50 came out at 5.3 nM in [1]; 12 nM in series [3]; 60 nM in series [4]; 1.8 nM in series [23]; 4.7 nM in [9]; 2.7 nM in series [15]. In addition, the IC50 is 9.6 nM in [16], 11 nM in series [17] and 16 nM in [18]. In [22], the Kp came to 0.1. In series [2], the MIC is more than 50 mg/L. In series [5], this molecule had an inhibitory constant (Ki) of 1.9 nM.
On to `COc1cc(Cn2ccc3c4c(N)nc(N)nc4ccc32)cc(OC)c1OC`, for which the MIC in [24] worked out at 5 mg/L (≈ 13.2 µM). Moreover, the Ki in series [5] came out at 0.23 nM; in series [6], 0.006 nM.
Turning to `CCC(CC)n1c(C)cc2c3c(N)nc(N)nc3ccc21`, the IC50 in series [19] was 0.8 nM; in series [1], 0.4 nM; in series [3], 2.3 nM; in series [4], 4.6 nM; in series [7], 0.5 nM; in [23], 0.74 nM. In addition, the IC50 in series [9] was found to be 0.6 nM; in [15] it was 0.12 nM; in [16], 2.3 nM; in series [17], 2.1 nM; in series [18], 1 nM. Moreover, the Kp in [25] is 10. For the same molecule, the MIC in series [2] amounted to 0.025 mg/L (≈ 0.0882 µM). Moreover, the Ki is 0.03 nM in [5] and 0.0003 nM in series [6]. Moreover, the Increase in life-span in [26] is reported as 50%; in series [27], 80%; in series [28], 20%. Moreover, the Infection score in series [29] was 0.18. The “No. of mice infected /total” value in series [30] was “Number of mice infected to that of total number of mice (2/[…])”. Moreover, the “Log cfu/g of tissue” value in [31] was determined as 3.6; in series [32] it was 3.4; in [33], 3.4; in [34], 2.5.

As usually defined, the IC50 is the concentration needed to halve the response being measured. Higher therefore signals weaker potency in that assay. The term MIC denotes the smallest concentration in the dilution series that meets the test's criterion for growth inhibition. Higher therefore signals a less susceptible organism. As a reminder, the Ki is the equilibrium dissociation constant of an inhibitor or competing ligand from its target.
